Results from the EternaBench riboswitch data.

Tested on: MS2 coat protein
Test: apparent Kd, MS2 coat protein; higher = weaker binding; RNA-MaP array; FMN 200 µM where present
How it was run: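 On Illumina sequencing-chip clusters, designs were transcribed by stalled E. coli RNA polymerase and titrated with SNAP-549-labelled MS2 coat protein (0.7 or 1.5 nM, doubling to 3 µM), without and then with constant ligand, in 100 mM Tris-HCl pH 7.5, 80 mM KCl, 4 mM MgCl2, BSA, DTT, yeast tRNA and Tween-20. Apparent Kd is the median of filtered per-cluster curve fits to green signal normalised to red-channel RNA signal and control-cluster median Fmax.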

[1] = designed as: ON switch for flavin mononucleotide, no ligand
[2] = ligand present: flavin mononucleotide, designed as: ON switch for flavin mononucleotide
[3] = designed as: OFF switch for flavin mononucleotide, no ligand
[4] = ligand present: flavin mononucleotide, designed as: OFF switch for flavin mononucleotide

Sequence: GGACGUCACAUUUACAUGAGGAUCACCCAUGUCGAAAGACAUGAGGAUAUGCAUCCUAAUUGGAUGCAGAAGGCAUGGACGUCC
- apparent Kd [1]: 335 nM
- apparent Kd [2]: 245 nM

Sequence: GAUUUCGCAUGAGGAUAUGCUCGCAUUUCAAGAGCAGAAGGUAUGUCUUUAGACAUGAGGAUCACCCAUGUAGUUAAGAUUGAA
- apparent Kd [1]: 24.3 nM
- apparent Kd [2]: 14.7 nM

Sequence: GCGUAUAUAUUAUUUAUUUAACAGUCAGAAGGUGAGAAGACGACAUGAGGAUCACCCAUGUUAUUCAAGGAUAUGAUAAUGCGC
- apparent Kd [1]: 27.5 nM
- apparent Kd [2]: 13.3 nM

Sequence: AAGGGACAUGAGGAUCACCCAUGUUCGAAAGACGAUGGAUCGCAGGAUAUCCAGUGUUAGAGAGAGGAGAAGGGUGAUCCUAUU
- apparent Kd [1]: 36.3 nM
- apparent Kd [2]: 27.7 nM

Sequence: GUUUUAUAAGAGAAGGAGGACUUCAUGAGGAUCACCCAUGUGUUAGUACUUAGGAUAUUUGAUAACAUGAGGAUCACCCAUGUC
- apparent Kd [1]: 27.6 nM
- apparent Kd [2]: 27.7 nM

Sequence: UGUGCCGGAUCAGGAUAUCCACAGCGGCAAUCACAUGAGGAUCACCCAUGUGGAGAAGGGAUUCGCGAAUUAAUAUCUCGAUAA
- apparent Kd [3]: 33.5 nM
- apparent Kd [4]: 56.6 nM

Sequence: GAGGCUAAAGGAUAUACAUGAGGAUCACCCAUGUGGAGGAAGGUUAGAUGAGGAGAAGGUAGAAGGUUAGGCGG
- apparent Kd [3]: 37.3 nM
- apparent Kd [4]: 30.9 nM

Sequence: CGUGCGUCGACAGGAUAUACAGAUUGGCUCCGGUACAUGAGGAUCACCCAUGUAGAAGGGUCACGCACGGAUAGUUCGAUAUUA
- apparent Kd [3]: 9.36 nM
- apparent Kd [4]: 43.1 nM

Sequence: CUCAUUAACAUGAGGAUCACCCAUGUUGGCCAGUCUCACACCAGAAGGCCCGUUGAGCACAGCAGGGAGGAUAUGGGUGACAUA
- apparent Kd [1]: 309 nM
- apparent Kd [2]: 211 nM

Sequence: CUGCCUACAUGAGGAUCACCCAUGUCUGGCGAAAGAGUUCAGUAGGAUAUGAGAUUGGGUAAUCAUCAGAAGGGCUGGCAAAAG
- apparent Kd [1]: 37.5 nM
- apparent Kd [2]: 14.2 nM

Sequence: CGAAGUCCGUAGAAGGGUGACAUGAGGAUCACCCAUGUGCGAGCGGAUGGAGUCAGCGGCUCGCCACAGGAUAUACGGAGCACG
- apparent Kd [1]: 30.6 nM
- apparent Kd [2]: 65.3 nM

Sequence: AUCAGCUCGUCAGGAUAUACGUCACUGCGUCAGCAGUGUGGUAAGAUCACAUGAGGAUCACCCAUGUAGAAGGGACGAGCUGAU
- apparent Kd [3]: 39.7 nM
- apparent Kd [4]: 696 nM

Sequence: UAGAUGGGAGGAUAUGCGUAGAUACGGAUUCGUGUAGUGCUACAUGAGGAUCACCCAUGUAGAAGGCCCGUCUU
- apparent Kd [3]: 15.2 nM
- apparent Kd [4]: 18.3 nM

Sequence: GUCUCAGUUGGCUUCAAGGGCGGUCAGGAUAUGCUAACGUACAUGAGGAUCACCCAUGUCCAAGUGCAGAAGGGACAUACGCCA
- apparent Kd [1]: 62.6 nM
- apparent Kd [2]: 7.85 nM

Sequence: UUUGUUUUGCAAGGAUAUGUUUAAUUUUAGUUUCCUUACACAUGAGGAUCACCCAUGUUAUACUUACAGAAGGUGCGUAAUUUG
- apparent Kd [3]: 149 nM
- apparent Kd [4]: 136 nM

Sequence: CUCUACAUAGGAUAUACAUGAGGAUCACCCAUGUAUGUUUCGACAUGCGUUUACCUCGGUAGAAGGAUGUAGUA
- apparent Kd [3]: 68.2 nM
- apparent Kd [4]: 185 nM

Sequence: UGGUACUAGGGAGGAUAUGGGAAGAUACAUGAGGAUCACCCAUGUUUAAGAAUGCCGAGAGGCAACUAGAAGGCCCUAGUCCCU
- apparent Kd [1]: 317 nM
- apparent Kd [2]: 19.1 nM

Sequence: AAAAGGCAAGGAUAUACAUGAGGAUCACCCAUGUAAUUCCCGUCGGGAUGACCGAUAUGUAGAAGGUGCAUUAA
- apparent Kd [3]: 20.1 nM
- apparent Kd [4]: 43.4 nM

Sequence: GGGAGACAUGAGGAUCACCCAUGUGAAAACGUGUGAGGAUAUGUAUGGAAACCAUACUGUACAGAAGGCACUUGUC
- apparent Kd [1]: 53.8 nM
- apparent Kd [2]: 41 nM

Sequence: GAAGAGACAGGAUAUACAUGAGGAUCACCCAUGUGAGGAUGUUGGAGGCGGAGGAGGUGUAGAAGGGUCAAAGA
- apparent Kd [3]: 31.2 nM
- apparent Kd [4]: 28.7 nM

Sequence: AGAUAGGAUGCAGGAUAUCUAUCUUGAAUGAGGAGAGAAGGGCAAGUAGAUAGAUAAGCCUCAUGACAUGAGGAUCACCCAUGU
- apparent Kd [3]: 14.1 nM
- apparent Kd [4]: 12.9 nM

Sequence: UGAUCGAGAGAUCUUAGAUUCUGGUAGGAUAUACAUUAUGUUUGAAAUACAUGAGGAUCACCCAUGUAGAAGGACUAGAGUCUA
- apparent Kd [3]: 6.71 nM
- apparent Kd [4]: 11.7 nM

Sequence: AAACGACGUCAGAAGGCCGAUGGAUUUGACCACGGAGGAUAUGACAUGAGGAUCACCCAUGUGGUGCUUCUAACCCGCUGGGCC
- apparent Kd [3]: 501 nM
- apparent Kd [4]: 69.7 nM

Sequence: UAAUAUUUAUAAUAUUAUUACAUUAGAAGGCUAGACAUGUGGAUACAUGAGGAUCACCCAUGUAUAGAGGAUAUAGACAUAUAU
- apparent Kd [3]: 29.5 nM
- apparent Kd [4]: 79.9 nM

Sequence: CUGCUCGUAGAGAAGGCGUGGGCACAUGAGGAUCACCCAUGUCGCAGUACGAGGAUAUUUGCCGGCCCGCCCAAAAUGGCGCGG
- apparent Kd [1]: 501 nM
- apparent Kd [2]: 119 nM

Sequence: UGUUGUAUUACAGGAUAUCUAUUAUUUUUAUGUAGAGAAGGGUAUUCACAUGAGGAUCACCCAUGUAUAUACGAGGAAGUUGUG
- apparent Kd [1]: 44.1 nM
- apparent Kd [2]: 45.5 nM

Sequence: UCUGGUCGAGGAUAUAUAUGACGUGCUUCGGCACGAAGAUCACAUGAGGAUCACCCAUGUAGAAGGCGACCAGA
- apparent Kd [3]: 130 nM
- apparent Kd [4]: 1160 nM

Sequence: GCACUGGAUGUAGGAUAUCAGGACGAUAAGUCCUGAGAAGGACAUGAGGAUCACCCAUGUGAUUAUACCAGUGCAAAUAAUAUA
- apparent Kd [3]: 30.7 nM
- apparent Kd [4]: 274 nM

Sequence: GUUUUACAUGAGGAUCACCCAUGUGAGGAUAUAUUGUUAUUUUUGAUAUUUUUUGGUGGUAGAAGGCGCGUGAU
- apparent Kd [3]: 36.4 nM
- apparent Kd [4]: 32.7 nM

Sequence: CGCUGUCACGCAGGAUAUGCAUUGGAUUCCAAUGCAGAAGGGCGAUUACAUGAGGAUCACCCAUGUGCUGACAGUGAAGAAGAG
- apparent Kd [1]: 1300 nM
- apparent Kd [2]: 65.9 nM

Sequence: GCACAUGGCAUAGGAUAUAGAACUUUACUUUAUAUAGGUAGUUACACUUAACUAGAAGGAUGUUACAUGAGGAUCACCCAUGUU
- apparent Kd [1]: 25.4 nM
- apparent Kd [2]: 20 nM

Sequence: GGGUACAUCGGAGGAUAUCAUGUAAAUACAUGAGGAUCACCCAUGUCGAUGGAGAUAUCGGAGAUUGAGAAGGCCGAUGUACCG
- apparent Kd [1]: 102 nM
- apparent Kd [2]: 9.9 nM

Sequence: AGGCGAGUAGGAUAUGCGUUUUUACGGGAAAGCUGGAUGGUACAUGAGGAUCACCCAUGUAGAAGGGCUCUGAA
- apparent Kd [3]: 23.4 nM
- apparent Kd [4]: 21.8 nM

Sequence: CUGUUUGUAGGAUAUACAUGCGGAACCCUCUUCAUGGAAAGACAUGAGGAUCACCCAUGUAGAAGGAUGAAGAG
- apparent Kd [3]: 19.7 nM
- apparent Kd [4]: 17.9 nM

Sequence: UUGAAGUCAUCAGGAUAUAGUAUUAAAGACAUUUAUUUUUUCAUACAUGAGGAUCACCCAUGUCGCUAGAAGGGAUUAUAGAUU
- apparent Kd [3]: 51.8 nM
- apparent Kd [4]: 49.2 nM

Sequence: GCCAGAGAAGGAUAUACGAGGAUCGAGUGGUCACACCUACAACAUGAGGAUCACCCAUGUAGAAGGUUUCGGCU
- apparent Kd [3]: 13.9 nM
- apparent Kd [4]: 16.3 nM

Sequence: CAUAAACAUGAGGAUCACCCAUGUGAGGAUAUGAUAUUACUAGGACGGCUGUAAUCAAUCAGAAGGCACAUCUU
- apparent Kd [3]: 18.5 nM
- apparent Kd [4]: 37.5 nM

Sequence: GCAAAGCCUGACAUGAGGAUCACCCAUGUUAGAUUGUUAUGUCAGGAUAUUGUCUAGACACUAGACAAGAAGGGAUGCUUUGCU
- apparent Kd [1]: 366 nM
- apparent Kd [2]: 34.2 nM

Sequence: GCCAUCGCAUGAGGAUAUGCUCGGGUUUCCCGAGCAGAAGGCAUGUCAUAAGACAUGAGGAUCACCCAUGUAGUUAAGAUGGCA
- apparent Kd [1]: 813 nM
- apparent Kd [2]: 35.9 nM

Sequence: AGCAUGUUUGGGUAACCUGGCACAUGAGGAUCACCCAUGUGACAGGAUAUCGACGUAGAUGGCGACGAGAAGGGUCCGAUGGGU
- apparent Kd [3]: 5.78 nM
- apparent Kd [4]: 7.01 nM

Sequence: UGGUAGUCAGGAUAUACGAACAUGUCGCCAGAUGUCAAGGUACAUGAGGAUCACCCAUGUAGAAGGGACUAGAA
- apparent Kd [3]: 44.5 nM
- apparent Kd [4]: 48.2 nM

Sequence: UACUUACGAGGAUAUCGAUUGUGGUACAUGAGGAUCACCCAUGUAUGUGAUAUUGUAUUUCGAGAAGGCGUUCAGU
- apparent Kd [3]: 25.8 nM
- apparent Kd [4]: 21.7 nM

Sequence: GGGCAAUAGUAGAAGGGAUAUACGAAAGGUAUAUCAGGAUAUACAUGAGGAUCACCCAUGUUCUAACAGUGAUAGUCCUCCCUA
- apparent Kd [3]: 24.3 nM
- apparent Kd [4]: 171 nM

Sequence: ACCUGGAUAGGAUAUACAUGAGGAUCACCCAUGUGACUCAGGCCAGGGAAGUACUUCGGUAGAAGGGUCCAGUA
- apparent Kd [3]: 18.2 nM
- apparent Kd [4]: 20.7 nM

Sequence: GGAAAACAUGAGGAUCACCCAUGUGAGGAUAUCGAUGUCCAAAAAGAGGUGCGGGACUCGAGAAGGCACUUGGA
- apparent Kd [3]: 55.1 nM
- apparent Kd [4]: 54 nM

Sequence: AUCAGCUCGUCAGGAUAUACGUCACUGCGUCAGCAUUGUGGUAAGAUCACAUGAGGAUCACCCAUGUAGAAGGGACGAGCUGAU
- apparent Kd [3]: 19.5 nM
- apparent Kd [4]: 190 nM

Sequence: AUCAGCUCGUCAGGAUAUACGUCACUGCGUCAGCAGUGUGGUACGAUCACAUGAGGAUCACCCAUGUAGAAGGGACGAGCUGAU
- apparent Kd [3]: 12.7 nM
- apparent Kd [4]: 215 nM

Sequence: CAUCAGUGUUAAGGAUAUGGCAGCGGAAGCGCACCAGAAGGUAGCACAUGAGGAUCACCCAUGUGUUCUGGCUUGAGCGUGAUC
- apparent Kd [3]: 36.5 nM
- apparent Kd [4]: 75.2 nM
